Measured values reported in publication PMC6210075 (ACS Omega, 2018).
Converted amounts (≈) assume the structure as drawn.

How the values were obtained:
serine hydrolases [1] = biological target: T1, serine hydrolases (Mus musculus, UniProt O08914); test: Activity-based protein profiling; type: biochemical; settings: mouse brain tissue homogenate, inhibitor 20 µM
T1 sequence (O08914 1-579): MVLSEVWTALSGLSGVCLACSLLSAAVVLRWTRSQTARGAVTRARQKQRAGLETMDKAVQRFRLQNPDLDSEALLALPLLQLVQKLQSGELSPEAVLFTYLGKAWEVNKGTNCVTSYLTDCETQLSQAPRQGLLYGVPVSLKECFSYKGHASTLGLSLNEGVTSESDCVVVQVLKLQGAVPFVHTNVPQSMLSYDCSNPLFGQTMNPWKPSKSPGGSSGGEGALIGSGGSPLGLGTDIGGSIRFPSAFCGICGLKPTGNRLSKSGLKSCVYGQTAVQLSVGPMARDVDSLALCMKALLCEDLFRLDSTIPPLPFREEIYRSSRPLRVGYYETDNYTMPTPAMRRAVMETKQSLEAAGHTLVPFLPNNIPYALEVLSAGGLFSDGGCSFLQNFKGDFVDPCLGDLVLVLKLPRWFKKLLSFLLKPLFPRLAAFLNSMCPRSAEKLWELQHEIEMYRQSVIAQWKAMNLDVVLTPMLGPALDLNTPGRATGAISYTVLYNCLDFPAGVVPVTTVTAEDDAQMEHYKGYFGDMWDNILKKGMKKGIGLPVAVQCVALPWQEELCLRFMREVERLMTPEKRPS

serine hydrolases [2] = test: Activity-based protein profiling; type: biochemical, mouse; settings: mouse liver tissue homogenate, inhibitor 20 µM
Water solubility = type: physicochemical; settings: DI water, 37 °C, thermodynamic from solid
Summary of the method: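 2–5 mg of solid was shaken in water for 2 days at 37 °C. The solution was filtered through PTFE, diluted twofold in MeOH containing 15 nM B-12, and quantified by LC/MS/MS.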

[3] = Cassette dosing pharmacokinetics in mice; type: in vivo; settings: male, Swiss Webster, mouse, whole blood, po, 1 mg/kg
Summary of the method: (§1)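 Test compounds were given as a cassette cocktail at 1 mg/kg each, p.o. in PEG300, to groups of 4 rats or 4 mice. Blood was taken by tail vein at set intervals and group averages were used.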

[4] = Cassette dosing pharmacokinetics in rats; type: in vivo; settings: male, Sprague-Dawley, rat, whole blood, po, 1 mg/kg
Summary of the method: as §1

FAAH = biological target: T2, FAAH (Mus musculus, UniProt O08914); type: in vivo; settings: mice, 1 mg/kg i.p. in DMSO, 4 h after dosing
T2 sequence (O08914 1-579): T1 sequence (O08914 1-579)
Summary of the method: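 Male Swiss Webster mice got test compound in 20 μL DMSO i.p. and were killed 4 h later. Tissue was homogenized about fivefold by weight in 20 mM phosphate, pH 7.4, 5 mM EDTA, then diluted 1000-fold (liver) or 100-fold (brain) in 100 mM phosphate, pH 8.0, 0.1% BSA. OMP (100 μM final) hydrolysis was read by fluorescence (303/394 nm) for 10 min, normalized to BCA protein, and expressed as % of vehicle.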

human CES2 = biological target: T3, human CES2 (Homo sapiens, UniProt O00748); test: Esterase assay, CES2; type: biochemical
T3 sequence (O00748 27-559): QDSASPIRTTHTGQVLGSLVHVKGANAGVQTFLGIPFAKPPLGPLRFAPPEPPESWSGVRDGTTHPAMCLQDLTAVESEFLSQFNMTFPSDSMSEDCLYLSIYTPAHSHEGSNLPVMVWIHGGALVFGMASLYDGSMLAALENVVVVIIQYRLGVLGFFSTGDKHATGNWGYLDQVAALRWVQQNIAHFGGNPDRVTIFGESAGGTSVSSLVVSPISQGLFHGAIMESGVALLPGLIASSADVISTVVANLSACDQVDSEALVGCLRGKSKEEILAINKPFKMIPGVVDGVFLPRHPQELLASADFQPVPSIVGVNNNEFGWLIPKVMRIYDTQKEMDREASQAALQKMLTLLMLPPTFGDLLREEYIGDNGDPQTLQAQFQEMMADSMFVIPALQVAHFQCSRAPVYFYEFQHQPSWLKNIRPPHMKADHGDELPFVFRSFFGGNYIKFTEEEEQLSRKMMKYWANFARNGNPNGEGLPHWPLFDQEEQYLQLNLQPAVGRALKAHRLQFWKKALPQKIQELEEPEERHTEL
Summary of the method: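 Crude recombinant human CES2 extract was used with 5 min inhibitor preincubation in 0.1 M sodium phosphate, pH 8, 0.1 mg/mL BSA, 2% final DMSO. Substrate was cyano(6-methoxynaphthalen-2-yl)methyl acetate (50 μM final). […] Triplicates.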

sEH = biological target: T4, sEH (Mus musculus, UniProt P34914); test: In vivo target engagement: residual sEH activity; settings: mice, 1 mg/kg i.p. in DMSO, 4 h after dosing
T4 sequence (P34914 1-554): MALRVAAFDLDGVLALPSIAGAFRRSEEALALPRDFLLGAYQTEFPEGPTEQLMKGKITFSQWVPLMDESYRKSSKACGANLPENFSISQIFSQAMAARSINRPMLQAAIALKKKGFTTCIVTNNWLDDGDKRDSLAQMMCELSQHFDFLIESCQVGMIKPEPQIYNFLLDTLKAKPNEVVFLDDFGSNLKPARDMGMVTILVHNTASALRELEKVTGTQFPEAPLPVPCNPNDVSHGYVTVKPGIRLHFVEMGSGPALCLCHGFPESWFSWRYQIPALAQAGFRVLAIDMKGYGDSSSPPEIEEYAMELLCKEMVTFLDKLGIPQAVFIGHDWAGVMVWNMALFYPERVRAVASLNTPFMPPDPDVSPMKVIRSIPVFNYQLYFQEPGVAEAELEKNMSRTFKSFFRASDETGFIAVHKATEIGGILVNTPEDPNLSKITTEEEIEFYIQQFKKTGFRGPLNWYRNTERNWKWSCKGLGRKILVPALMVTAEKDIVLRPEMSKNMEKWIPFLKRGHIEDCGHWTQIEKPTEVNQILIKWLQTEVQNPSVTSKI

| SMILES | intensity of the FAAH band (ABPP) (serine hydrolases [1]) | other serine hydrolase bands (ABPP) (serine hydrolases [2]) | solubility at 2 days (Water solubility) [nM] | AUC [3] [µM·h] | Cmax [3] [nM] | AUC [4] [µM·h] | Cmax [4] [nM] | residual brain FAAH activity, % of control (FAAH; brain) [%] | residual liver FAAH activity, % of control (FAAH; liver) [%] | IC50 (human CES2) [nM] | residual brain sEH activity, % of control (sEH) [%] |
| --- | --- | --- | --- | --- | --- | --- | --- | --- | --- | --- | --- |
| O=C(Nc1ccc(C(F)(F)F)cc1F)N1CCC(Cc2cccc(Oc3ccc(C(F)(F)F)cn3)c2)CC1 [compound 18] | does not appear to fully inhibit the band corresponding to FAAH | neither 11, 13, 14, 18, nor PF-3845 had any effect on the intensity of other bands | 2.8 (≈ 1.52 ng/mL) | 0.41 | 37 | 0.6 | 58 | – | – | – | – |
| O=C(Nc1cccnc1)N1CCC(Cc2cccc(Oc3ccc(C(F)(F)F)cn3)c2)CC1 [PF-3845, reference compound] | reduced | neither 11, 13, 14, 18, nor PF-3845 had any effect on the intensity of other bands | – | – | – | – | – | 0.2 ± 0.1 | 22 ± 2 | 1100 | 63 ± 14 |
